From ChEMBL document CHEMBL3232782, “1,2,3,4,8,9,10,11-octahydrobenzo[j]phenanthridine-7,12-diones as new leads against Mycobacterium tuberculosis” (J Med Chem, 2014)

How the values were obtained:
Type in all cases: functional
[1] = tested on: Mycobacterium tuberculosis; assay: Antimycobacterial activity against multidrug-resistant Mycobacterium tuberculosis LAM-1 assessed as bacterial growth index at 0.50 uM measured on day 6 by BACTEC MGIT 960TB method relative to control
Outline: (§1)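 MDR LAM-1, resistant to INH, RIF, rifabutin and prothionamide, was precultured in BACTEC MGIT vials to GI 300. It was inoculated with compound dilutions made from 1 mg/mL DMSO stocks in 7H9-OADC. Growth index was recorded daily. Day-6 GI was compared with an untreated culture diluted 100-fold (C/100) to set the critical 99% inhibitory concentration. Controls: INH 0.1 μM; moxifloxacin 1.14 μM.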

[2] = tested on: Mycobacterium tuberculosis; assay: Antimycobacterial activity against multidrug-resistant Mycobacterium tuberculosis LAM-1 assessed as bacterial growth index at 2.5 uM measured on day 6 by BACTEC MGIT 960TB method relative to control; outline: as §1
[3] = tested on: Mycobacterium tuberculosis; assay: Antimycobacterial activity against multidrug-resistant Mycobacterium tuberculosis LAM-1 assessed as bacterial growth index at 0.25 uM measured on day 6 by BACTEC MGIT 960TB method relative to control; outline: as §1

CC(C)(C)C1CCc2ncc3c(c2C1)C(=O)C1=C(C3=O)C2CCC1C2 (stereo unspecified)
Growth_index [1]: 1982 | Growth_index [2]: 537

CCOC(=O)C1CCc2ncc3c(c2C1)C(=O)C1=C(C3=O)C2CCC1C2 (stereo unspecified)
Growth_index [1]: 367 | Growth_index [3]: 1970

CCOC(=O)C1CCc2ncc3c(c2C1)C(=O)C1=C(C3=O)C2CCC1CC2 (stereo unspecified)
Growth_index [1]: 638 | Growth_index [3]: 2382
